Laboratory results published in ChEMBL document CHEMBL5705890, “Antitumor activity of an allosteric inhibitor of centromere-associated protein-E” (Proc Natl Acad Sci U S A, 2010).

Experiments:
PC-3 = test: Anticancer activity against human PC-3 cells assessed as cell doubling measured for 72 hrs by DAPI staining based analysis; format: functional
[1] = Anticancer activity against human A7 cells assessed as cell growth inhibition measured after 72 hrs by DAPI staining based analysis; format: functional
In short: (§1)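 Cells were seeded and, after 24 h, DNA content was read as T0. Cells were then exposed to varying drug concentrations for a further 72 h (T72). Fixed cells were DAPI-stained and DNA content measured by automated imaging. T72 values were normalized to T0. GI50 is the concentration giving 50% growth inhibition between T0 and Ymax, obtained by curve fitting.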

MDA-MB-435 = test: Anticancer activity against human MDA-MB-435 cells assessed as cell growth inhibition measured after 72 hrs by DAPI staining based analysis; format: functional
SNU-387 = test: Anticancer activity against human SNU-387 cells assessed as cell doubling measured for 72 hrs by DAPI staining based analysis; format: functional
UACC-62 = test: Anticancer activity against human UACC-62 cells assessed as cell growth inhibition measured after 72 hrs by DAPI staining based analysis; format: functional
SCaBER = test: Anticancer activity against human SCaBER cells assessed as cell growth inhibition measured after 72 hrs by DAPI staining based analysis; format: functional
NCI-H1299 = test: Anticancer activity against human NCI-H1299 cells assessed as cell growth inhibition measured after 72 hrs by DAPI staining based analysis; format: functional
MV4-11 = test: Anticancer activity against human MV4-11 cells assessed as cell growth inhibition measured after 72 hrs by DAPI staining based analysis; format: functional
MDA-MB-468 = test: Anticancer activity against human MDA-MB-468 cells assessed as cell doubling measured for 72 hrs by DAPI staining based analysis; format: functional
SK-NEP-1 = test: Anticancer activity against human SK-NEP-1 cells assessed as cell growth inhibition measured after 72 hrs by DAPI staining based analysis; format: functional
[2] = Anticancer activity against human C4-1 cells assessed as cell growth inhibition measured after 72 hrs by DAPI staining based analysis; format: functional
In short: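 Cells were seeded, and DNA content at 24 h after seeding (T0) was read by imaging of fixed, DAPI-stained cells. Cells were then exposed to a range of drug concentrations for a further 72 h (T72) and DNA content was read again. T72 values were normalized to T0, and GI50 was taken from curve fits as the concentration giving 50% growth inhibition relative to T0 and Ymax.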

A 172 = test: Anticancer activity against human A-172 cells assessed as cell doubling measured for 72 hrs by DAPI staining based analysis; format: functional
HT-1376 = test: Anticancer activity against human HT-1376 cells assessed as cell growth inhibition measured after 72 hrs by DAPI staining based analysis; format: functional
HMCB cell line [3] = test: Anticancer activity against human HMCB cells assessed as cell growth inhibition measured after 72 hrs by DAPI staining based analysis; format: functional
JEG-3 = test: Anticancer activity against human JEG-3 cells assessed as cell doubling measured for 72 hrs by DAPI staining based analysis; format: functional
LOX IMVI = test: Anticancer activity against human LOX IMVI cells assessed as cell doubling measured for 72 hrs by DAPI staining based analysis; format: functional
BPH-1 = test: Anticancer activity against human BPH-1 cells assessed as cell doubling measured for 72 hrs by DAPI staining based analysis; format: functional
[4] = Anticancer activity against human UM-SCC-12 cells assessed as cell doubling measured for 72 hrs by DAPI staining based analysis; format: functional
SK-MEL3 = test: Anticancer activity against human SK-MEL3 cells assessed as cell growth inhibition measured after 72 hrs by DAPI staining based analysis; format: functional
[5] = Anticancer activity against human BC1 cells assessed as cell growth inhibition measured after 72 hrs by DAPI staining based analysis; format: functional; in short: as §1
CWR22R = test: Anticancer activity against human 22Rv1 cells assessed as cell growth inhibition measured after 72 hrs by DAPI staining based analysis; format: functional; in short: as §1
ARH-77 = test: Anticancer activity against human ARH-77 cells assessed as cell doubling measured for 72 hrs by DAPI staining based analysis; format: functional
YAPC [6] = test: Anticancer activity against human YAPC cells assessed as cell growth inhibition measured after 72 hrs by DAPI staining based analysis; format: functional
AGS = test: Anticancer activity against human AGS cells assessed as cell doubling measured for 72 hrs by DAPI staining based analysis; format: functional
[7] = molecular target: Centromere-associated protein E (Homo sapiens, UniProt Q02224, I182L/T183A); test: Binding affinity to human CENP-E I182L/T183A mutant assessed as inhibition constant
Centromere-associated protein E, sequence (Q02224 whole entry I182L/T183A): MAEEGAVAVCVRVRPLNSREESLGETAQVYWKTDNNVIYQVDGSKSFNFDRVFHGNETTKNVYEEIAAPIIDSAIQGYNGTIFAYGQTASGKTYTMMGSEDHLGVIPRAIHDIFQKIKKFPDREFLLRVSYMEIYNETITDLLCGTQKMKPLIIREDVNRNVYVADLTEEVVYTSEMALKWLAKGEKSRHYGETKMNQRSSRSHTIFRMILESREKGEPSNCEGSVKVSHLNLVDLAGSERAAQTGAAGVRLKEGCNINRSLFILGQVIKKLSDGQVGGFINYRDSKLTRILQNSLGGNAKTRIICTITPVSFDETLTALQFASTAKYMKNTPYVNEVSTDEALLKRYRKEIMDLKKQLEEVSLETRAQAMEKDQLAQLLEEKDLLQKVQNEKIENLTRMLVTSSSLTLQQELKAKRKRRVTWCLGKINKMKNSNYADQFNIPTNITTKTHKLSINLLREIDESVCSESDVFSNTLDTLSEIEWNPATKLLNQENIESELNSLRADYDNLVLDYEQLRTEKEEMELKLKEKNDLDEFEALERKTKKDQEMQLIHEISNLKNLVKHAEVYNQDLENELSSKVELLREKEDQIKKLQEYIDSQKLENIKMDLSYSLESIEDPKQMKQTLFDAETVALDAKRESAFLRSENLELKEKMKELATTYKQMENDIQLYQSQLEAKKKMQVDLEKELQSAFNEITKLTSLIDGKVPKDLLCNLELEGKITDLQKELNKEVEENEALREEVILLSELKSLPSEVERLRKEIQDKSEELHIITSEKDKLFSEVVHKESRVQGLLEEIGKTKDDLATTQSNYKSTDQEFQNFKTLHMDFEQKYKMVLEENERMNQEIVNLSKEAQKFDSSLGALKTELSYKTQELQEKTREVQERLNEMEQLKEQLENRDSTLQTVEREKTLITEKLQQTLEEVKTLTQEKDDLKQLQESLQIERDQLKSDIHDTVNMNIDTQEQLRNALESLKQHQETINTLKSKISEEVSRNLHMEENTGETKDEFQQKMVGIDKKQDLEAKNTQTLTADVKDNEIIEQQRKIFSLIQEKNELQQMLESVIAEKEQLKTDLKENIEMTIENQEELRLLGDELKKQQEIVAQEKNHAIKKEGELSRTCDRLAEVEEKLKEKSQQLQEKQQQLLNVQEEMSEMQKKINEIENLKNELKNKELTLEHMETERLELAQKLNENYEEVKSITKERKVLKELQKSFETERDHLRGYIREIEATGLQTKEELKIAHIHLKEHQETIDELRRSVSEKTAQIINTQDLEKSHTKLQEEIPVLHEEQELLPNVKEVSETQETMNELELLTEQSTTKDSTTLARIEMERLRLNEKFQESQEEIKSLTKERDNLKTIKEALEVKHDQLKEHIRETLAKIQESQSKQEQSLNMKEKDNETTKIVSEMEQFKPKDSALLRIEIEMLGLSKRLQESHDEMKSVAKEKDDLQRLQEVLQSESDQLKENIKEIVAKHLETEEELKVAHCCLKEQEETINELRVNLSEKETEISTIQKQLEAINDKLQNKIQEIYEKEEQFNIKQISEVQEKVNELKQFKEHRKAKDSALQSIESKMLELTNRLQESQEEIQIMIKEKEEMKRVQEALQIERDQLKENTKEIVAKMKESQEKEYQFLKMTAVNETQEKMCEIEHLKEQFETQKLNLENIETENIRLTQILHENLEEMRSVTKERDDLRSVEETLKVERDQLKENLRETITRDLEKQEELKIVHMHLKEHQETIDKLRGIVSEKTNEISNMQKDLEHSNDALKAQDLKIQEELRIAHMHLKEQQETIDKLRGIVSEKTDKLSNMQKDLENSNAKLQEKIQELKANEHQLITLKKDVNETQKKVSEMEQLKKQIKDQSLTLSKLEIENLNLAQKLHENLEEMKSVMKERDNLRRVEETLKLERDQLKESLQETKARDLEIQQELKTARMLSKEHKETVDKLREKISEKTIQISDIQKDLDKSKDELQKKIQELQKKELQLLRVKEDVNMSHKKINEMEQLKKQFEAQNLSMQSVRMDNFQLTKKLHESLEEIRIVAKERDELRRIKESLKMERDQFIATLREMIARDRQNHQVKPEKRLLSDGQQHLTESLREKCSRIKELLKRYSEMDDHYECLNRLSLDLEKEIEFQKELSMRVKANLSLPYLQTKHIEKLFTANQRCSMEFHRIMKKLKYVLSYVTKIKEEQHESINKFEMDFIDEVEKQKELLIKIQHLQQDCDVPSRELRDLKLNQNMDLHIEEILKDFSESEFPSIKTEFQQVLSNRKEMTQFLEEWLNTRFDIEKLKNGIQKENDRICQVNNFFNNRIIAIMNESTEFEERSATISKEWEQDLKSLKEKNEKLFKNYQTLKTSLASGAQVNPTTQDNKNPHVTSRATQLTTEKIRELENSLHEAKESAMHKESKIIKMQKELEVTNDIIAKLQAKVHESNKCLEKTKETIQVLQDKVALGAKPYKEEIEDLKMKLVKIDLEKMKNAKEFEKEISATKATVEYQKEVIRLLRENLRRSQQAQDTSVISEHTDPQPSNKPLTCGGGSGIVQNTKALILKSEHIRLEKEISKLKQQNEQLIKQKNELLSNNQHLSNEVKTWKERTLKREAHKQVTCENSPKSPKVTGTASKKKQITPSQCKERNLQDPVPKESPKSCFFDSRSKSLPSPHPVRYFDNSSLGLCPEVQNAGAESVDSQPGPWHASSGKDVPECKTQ

MCF7 = test: Antitumor activity against human MCF7 cells in xenograft model assessed as difference between median time to endpoint time of treated versus control group at 125 mg/kg; format: functional
[8] = Anticancer activity against human KPL-1 cells assessed as cell growth inhibition measured after 72 hrs by DAPI staining based analysis; format: functional
HeLa = test: Anticancer activity against human HeLa cells assessed as cell growth inhibition measured after 72 hrs by DAPI staining based analysis; format: functional
RPMI-2650 = test: Anticancer activity against human RPMI-2650 cells assessed as cell growth inhibition measured after 72 hrs by DAPI staining based analysis; format: functional
[9] = Anticancer activity against human MJ cells assessed as cell growth inhibition measured after 72 hrs by DAPI staining based analysis; format: functional
MIA PaCa-2 = test: Anticancer activity against human MIA PaCa-2 cells assessed as cell growth inhibition measured after 72 hrs by DAPI staining based analysis; format: functional
HMCB cell line [10] = test: Anticancer activity against human HMCB cells assessed as cell doubling measured for 72 hrs by DAPI staining based analysis; format: functional
OVCAR-8 = test: Anticancer activity against human OVCAR-8 cells assessed as cell growth inhibition measured after 72 hrs by DAPI staining based analysis; format: functional
SCC-9 [11] = test: Anticancer activity against human SCC-9 cells assessed as cell doubling measured for 72 hrs by DAPI staining based analysis; format: functional
SN12C = test: Anticancer activity against human SN12C cells assessed as cell doubling measured for 72 hrs by DAPI staining based analysis; format: functional
YAPC [12] = test: Anticancer activity against human YAPC cells assessed as cell doubling measured for 72 hrs by DAPI staining based analysis; format: functional
SW-403 = test: Anticancer activity against human SW403 cells assessed as cell growth inhibition measured after 72 hrs by DAPI staining based analysis; format: functional
BE(2)-C = test: Anticancer activity against human BE2C cells assessed as cell doubling measured for 72 hrs by DAPI staining based analysis; format: functional
NCI-N87 = test: Anticancer activity against human NCI-N87 cells assessed as cell growth inhibition measured after 72 hrs by DAPI staining based analysis; format: functional
SCC-9 [13] = test: Anticancer activity against human SCC-9 cells assessed as cell growth inhibition measured after 72 hrs by DAPI staining based analysis; format: functional
GCT = test: Anticancer activity against human GCT cells assessed as cell doubling measured for 72 hrs by DAPI staining based analysis; format: functional
[14] = Antitumor activity against human MV-522 cells in xenograft model assessed as difference between median time to endpoint time of treated versus control group at 125 mg/kg; format: functional

With `CC(C)Oc1ccc(C(=O)N[C@H](CNC(=O)CN(C)C)Cc2ccc(-c3cn4cccc([C@H](C)O)c4n3)cc2)cc1Cl` [GSK-923295A] the Activity (PC-3) was 3.07, the GI50 [1] was 40 nM and the GI50 (MDA-MB-435) was 30 nM. For the same compound, the Activity (SNU-387) was 1.21, the GI50 (UACC-62) was 25 nM and the GI50 (SCaBER) was 54 nM. It also gave a GI50 (NCI-H1299) of 52 nM, a GI50 (MV4-11) of 29 nM and an Activity (MDA-MB-468) of 2.05. It also gave a GI50 (SK-NEP-1) of 55 nM, a GI50 [2] of 42 nM and an Activity (A 172) of 1.84. It also gave a GI50 (HT-1376) of 33 nM, a GI50 (HMCB cell line [3]) of 25 nM and an Activity (JEG-3) of 2.9. It also gave an Activity (LOX IMVI) of 2.32, an Activity (BPH-1) of 2.08 and an Activity [4] of 1.78. The GI50 (SK-MEL3) was 30 nM, the GI50 [5] was 83 nM and the GI50 (CWR22R) was 29 nM. The Activity (ARH-77) was 1.62, the GI50 (YAPC [6]) was 59 nM and the Activity (AGS) was 2.95. It also gave a Ki [7] of 61 nM, a Time (MCF7) of 15.8 days and a GI50 [8] of 31 nM. The GI50 (HeLa) was 20 nM, the GI50 (RPMI-2650) was 36 nM and the GI50 [9] was 50 nM. For the same compound, the GI50 (MIA PaCa-2) was 23 nM, the Activity (HMCB cell line [10]) was 2.92 and the GI50 (OVCAR-8) was 50 nM. It also gave an Activity (SCC-9 [11]) of 1.95, an Activity (SN12C) of 2.47 and an Activity (YAPC [12]) of 2.14. The GI50 (SW-403) was 24 nM, the Activity (BE(2)-C) was 2.28 and the GI50 (NCI-N87) was 29 nM. For the same compound, the GI50 (SCC-9 [13]) was 24 nM, the Activity (GCT) was 2.3 and the Time [14] was 26.3 days.
